Data published in publication PMC4373334 (Journal of Cellular and Molecular Medicine, 2010).

Key:
[1] = HNE quenching ability in homogeneous solution; conditions: HNE 200 μM; for HNE quenched: 1:10 molar excess, 24 hrs of incubation; for residual amount of HNE: quencher 2 mM (1:10), phosphate buffer pH 7.4, 37°C, 60 min
[2] = system: Zucker obese (fa/fa) rats; assay: Zucker obese rat: systolic blood pressure by tail-cuff plethysmography; type: in vivo; conditions: end of the experiment (30 weeks)
Procedure, shortened: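 Zucker fa/fa rats dosed in drinking water (30 mg/kg/24 h, weeks 6–30). Systolic pressure taken monthly by tail-cuff plethysmography in conscious, unanaesthetized rats pre-warmed 30 min at 37°C and restrained in a plastic chamber. Heart rate taken from the arterial pulse wave.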

[3] = Pharmacokinetic profile in the rat after oral administration; type: in vivo, Sprague-Dawley rats; conditions: for Cmax: pre-dose concentration subtracted
Procedure, shortened: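 Single oral dose of 100 mg/kg given to three male Sprague-Dawley rats per test compound. Plasma sampled pre-dose and at 0.25, 0.5, 1, 2, 4, 6 and 24 h, stored at –80°C, and assayed by LC-MS/MS. Pre-dose (endogenous) level subtracted. Non-compartmental analysis: Cmax and tmax read from raw data; AUC0–tlast by linear trapezoidal rule.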

[4] = system: Zucker obese (fa/fa) rats; assay: Zucker obese rat: kidney protein carbonyl content; type: in vivo; conditions: for Kidney PCOs: end of the experiment; for reduction of kidney PCOs versus ZK: kidney homogenates
Procedure, shortened: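 Kidneys taken at week 30 from Zucker fa/fa rats (six per group) given test compound in drinking water at 30 mg/kg/24 h. Homogenate 25% w/v in 0.15 M KCl, pH 7.4, with protease inhibitors, centrifuged at 12,000 ×g for 10 min. Total protein carbonyls read at 366 nm (ε 22,000/M/cm), expressed as nmoles/mg protein.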

[5] = system: Zucker obese (fa/fa) rats; assay: Zucker obese rat: kidney cholesterol and triglycerides content; type: in vivo; conditions: end of 24-week treatment, S 9.000 kidney fraction
Procedure, shortened: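 Zucker fa/fa rats dosed via drinking water at 30 mg/kg/24 h from week 6 to week 30; six rats per group used for tissue. Kidney frozen in liquid nitrogen. Total cholesterol and triglycerides measured with commercial kits in S9000 kidney fraction (0.25 g/ml), expressed as μg/mg protein.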

[6] = system: Zucker obese (fa/fa) rats; assay: Zucker obese rat: renal function; type: in vivo; conditions: for restraint of proteinuria/albuminuria/creatininuria: 24 hr urinary excretion, end of treatment; for change in creatinine clearance (GFR) versus ZK / change in plasma creatinine concentration versus ZK / restraint of the increase in urinary albumin-to-creatinine ratio: end of 24-week treatment
[7] = Zucker obese rat: carnosine levels in plasma, urine and renal tissue; type: in vivo; conditions: for Carnosine level, Urine: no compound given during 24 hr in metabolic cage
[8] = Stability in rat kidney S 9000 fraction; type: in vitro ADME
Procedure, shortened: (§1)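 Matrices were human serum (healthy donors, 25–30 yr), human liver S9000 fraction or rat kidney S9000 fraction (0.25 g/ml), pre-warmed 10 min at 37°C. Test compound added from a 1 mM solution in 10 mM PBS, pH 7.4; PBS-only controls run alongside. Sampled at 0–120 min, with 24 h added for serum. Internal standard added, then perchloric acid deproteinization (15 min, 4°C), centrifugation and LC-MS/MS.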

[9] = system: Zucker obese (fa/fa) rats; assay: Zucker obese rat: tail tendon collagen solubility and Ehrlich adducts; type: in vivo; conditions: for reduction of Ehrlich positive material versus ZK: not significant; for Collagen solubility: acetic acid; for Collagen solubility / Ehrlich adducts: end of the experiment
Procedure, shortened: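 Tail tendons from treated Zucker fa/fa rats (drinking water, 30 mg/kg/24 h, weeks 6–30) cleaned and washed in ice-cold 75 mM phosphate buffer, pH 7.00, then lyophilized. Solubility determined on 10 mg samples; hydroxyproline measured after acid hydrolysis, collagen taken as 14% hydroxyproline. Ehrlich adducts and fluorescence (ex 365/em 416 nm) measured on 50 mg pepsin-digested collagen, blank-corrected, per mg collagen.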

[10] = system: Zucker obese (fa/fa) rats; assay: Zucker obese rat, 24-week treatment: plasma parameters; type: in vivo; conditions: for change in plasma cholesterol versus ZK / change in plasma triglycerides versus ZK: after 24 weeks, 30 mg/kg/day; for insulin resistance (HOMA-IR) versus ZK / reduction of hyperinsulinaemia (plasma insulin) versus ZK / effect on plasma glucose levels: end of 24-week treatment; for effect on plasma glucose levels: fasting
Procedure, shortened: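 Male Zucker fa/fa rats (lean littermates as reference), 12 per group, received test compound in drinking water at 30 mg/kg/24 h from week 6 to week 30. Plasma spun 15 min at 4°C and stored at –80°C. Cholesterol, triglycerides, glucose and insulin measured by enzymatic-colorimetric kits. HOMA-IR calculated from fasting glucose and insulin.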

[11] = Stability in human liver S 9.000 fraction; type: in vitro ADME; conditions: within 15 min, then unchanged until 120 min
Procedure, shortened: as §1

[12] = system: Zucker obese (fa/fa) rats; assay: Zucker obese rat: renal morphology and morphometry; type: in vivo; conditions: for mean glomerular diameter / glomerular and interstitial changes (glomerulosclerosis, tubulointerstitial damage) versus ZK: 30 weeks; for mean glomerular diameter: ZK 1.098 ± 0.05; for glomerular and interstitial changes (glomerulosclerosis, tubulointerstitial damage) versus ZK: light microscopy
Stability = type: in vitro ADME, human; conditions: for stability to enzymatic hydrolysis in human serum: 37°C, followed over 24 hrs
Procedure, shortened: as §1

[13] = system: Zucker obese (fa/fa) rats; assay: Zucker obese rat, 24-week treatment: body weight and food intake; type: in vivo; conditions: 30 weeks of age, 30 mg/kg/day for 24 weeks
Procedure, shortened: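 Male Zucker fa/fa rats bought at 5 weeks, with lean Fa/Fa littermates as reference. Housed singly at 22 ± 1°C on a 12 h light/dark cycle, standard chow, 1 week acclimation. Randomized to three groups of 12. Test compound given in drinking water, concentration adjusted weekly to 30 mg/kg/24 h, from week 6 to week 30.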

[14] = system: Zucker obese (fa/fa) rats; assay: Zucker obese rat: urinary oxidative/carbonyl stress indices; type: in vivo; conditions: end of the experiment; for AGEs: urine fluorescence; for CAR-HNE level / 8-epi-PGF2α level: urine; for CAR-HNE level: LC-ESI-MS/MS
Procedure, shortened: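 24 h urine from treated Zucker fa/fa rats (drinking water, 30 mg/kg/24 h, weeks 6–30). 8-epi-PGF2α and TXB2 measured by enzyme immunoassay. Low-molecular-weight AGEs read by fluorescence (ex 370/em 440 nm), expressed per mg urinary creatinine. CAR-HNE Michael adduct quantified by LC-ESI-MS/MS.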

[15] = ACR quenching ability in homogeneous solution; conditions: 60 min; for percentage amount of ACR quenched: ACR 50 μM, quencher 500 μM (1:10); for ACR disappeared: ACR 200 μM, 1:10 molar excess
Stability in rat serum = type: in vitro ADME
[16] = human beings receiving 450 mg, 15 min up to 300 min; cited from earlier work
[17] = cited from earlier work
[18] = male, Sprague-Dawley, rat, plasma, po, 100 mg/kg

## NCCC(=O)N[C@H](Cc1c[nH]cn1)C(=O)O [D-CAR, β-alanyl-D-histidine]
[1]
  HNE quenched: ~100%
  residual amount of HNE: 46.9 ± 2.3%
[2]
  SBP: 137 ± 4 mmHg
  reduction of SBP versus ZK: 15.7%
[3]; oral 100 mg/kg, rat plasma
  half-life: 3.36 h
  systemic exposure up to infinite time AUC(0–∞): 318.62 ± 24.75 µM·h
  time until plasma concentration returned to baseline: 24 h
  Cmax: 52.86 ± 2.86 µM
[3]; oral 100 mg/kg, rat plasma, 100 mg/kg
  tmax: 2 h
[4]
  Kidney PCOs: 6.61 ± 1.52 ^* nmol/mg prot
  reduction of kidney PCOs versus ZK: 42.61%
[5]
  total cholesterol content in kidney: 6.668 ± 0.5087 μg/mg protein
  triglycerides content in kidney: 10.66 ± 0.3616 μg/mg protein
[6]
  restraint of proteinuria/albuminuria/creatininuria: approximately 50%
  change in creatinine clearance (GFR) versus ZK: +25.1%
  change in plasma creatinine concentration versus ZK: –36%
  restraint of the increase in urinary albumin-to-creatinine ratio: 65–70%
[7]; end of the experiment
  Carnosine level, Kidney: 127.7 ± 17.00 ^* ^*/°°° nmol/g wet tissue
  increase in kidney CAR content compared to ZK: 14.4 fold
  increase of plasma carnosine concentration: > 10 fold
  Carnosine level, Urine: 10,069 ± 1844 ^* ^*/°°° nmol/day
[7]; end of the experiment, 30 mg/kg/day for 24 weeks
  Carnosine level, Plasma: 5.37 ± 3.04 nmol/mL
[8]; 120 min of incubation
  remaining in rat kidney: 91%
[9]
  reduction of Ehrlich positive material versus ZK: ~21.7%
[9]; tail tendon collagen
  Collagen solubility: 71.4 ± 3.14 ^* ^* %
  Ehrlich adducts: 0.747 ± 0.384 µmol/mg
[10]
  change in plasma cholesterol versus ZK: –45%
  change in plasma triglycerides versus ZK: –43%
  insulin resistance (HOMA-IR) versus ZK: significantly improved
  reduction of hyperinsulinaemia (plasma insulin) versus ZK: 33.03%
  effect on plasma glucose levels: did not significantly affect
[11]
  hydrolysis in human liver: ~30%
[12]
  mean glomerular diameter: 1.042 ± 0.005
  glomerular and interstitial changes (glomerulosclerosis, tubulointerstitial damage) versus ZK: not significantly modified
[12]; electron microscopy, four animals per group
  GBM thickness: 3.75 ± 0.8 nm
Stability
  stability to enzymatic hydrolysis in human serum: remained unchanged until 6 hrs incubation
Stability; after 24 hrs of incubation
  decrease in human serum: 6%
[13]
  body weight difference versus LN: +40%
  body weight difference versus ZK: –9%
[14]
  effect on urinary TXB2 excretion rates: did not affect
  increase in urinary CAR-HNE levels compared to ZK: 2.2 fold
  AGEs: 324.4 ± 21.8 ^* ^* FU/mg creatinine/day
  CAR-HNE level: 0.982 ± 0.33 nmol/day
  8-epi-PGF2α level: 42.1 ± 3.9 ng/day
[15]
  percentage amount of ACR quenched: 65.0 ± 3.3%
  ACR disappeared: ~100%

## NCCC(=O)N[C@@H](Cc1cnc[nH]1)C(=O)O [L-CAR, β-alanyl-L-histidine]
[1]
  HNE quenched: ~100%
  residual amount of HNE: 46.2 ± 2.73%
[2]
  SBP: 145 ± 3 mmHg
  reduction of SBP versus ZK: 11.5%
[3]; [18]
  half-life: 0.24 ± 0.02 h
  tmax: 1 h
[3]; oral 100 mg/kg, rat plasma
  systemic exposure up to infinite time AUC(0–∞): 118.45 ± 9.24 µM·h
  time until plasma concentration returned to baseline: 2 h
  Cmax: 147.7 ± 6.50 µM
Stability in rat serum
  stability in rat serum: no significant reduction within at least 6 hrs
[4]
  Kidney PCOs: 8.83 ± 1.91 nmol/mg prot
  reduction of kidney PCOs versus ZK: 23.4%
[5]
  total cholesterol content in kidney: 6.31 ± 0.5115 μg/mg protein
  triglycerides content in kidney: 12.01 ± 0.9528 μg/mg protein
[6]
  restraint of proteinuria/albuminuria/creatininuria: approximately 50%
  change in creatinine clearance (GFR) versus ZK: +28.3%
  change in plasma creatinine concentration versus ZK: –31.7%
  restraint of the increase in urinary albumin-to-creatinine ratio: 65–70%
[7]; Zucker obese, rat, plasma, oral, 30 mg/kg/day
  concentration at 24 weeks: 0.473 ± 0.13 µM
[7]; end of the experiment
  Carnosine level, Kidney: 14.67 ± 2.09 nmol/g wet tissue
  increase in kidney CAR content compared to ZK: 1.6 fold
  Carnosine level, Urine: 32.62 ± 1.25 nmol/day
[8]; during the sample processing time
  hydrolysis in rat kidney: about 93%
[16]
  CAR in serum after oral supplementation: No CAR was detected in serum specimens
[9]
  reduction of Ehrlich positive material versus ZK: ~9.1%
[9]; tail tendon collagen
  increase of collagen solubility compared to ZK: 66.4%
  Collagen solubility: 65.4 ± 2.58 ^* %
  Ehrlich adducts: 0.868 ± 0.39 µmol/mg
[10]
  change in plasma cholesterol versus ZK: –40%
  change in plasma triglycerides versus ZK: –35%
  insulin resistance (HOMA-IR) versus ZK: significantly improved
  reduction of hyperinsulinaemia (plasma insulin) versus ZK: 28.08%
  effect on plasma glucose levels: did not significantly affect
[11]
  hydrolysis in human liver: ~30%
[12]
  mean glomerular diameter: 1.023 ± 0.02
  glomerular and interstitial changes (glomerulosclerosis, tubulointerstitial damage) versus ZK: not significantly modified
Stability
  stability to enzymatic hydrolysis in human serum: rapidly disappeared in human serum at the first time-point (60 min.)
Stability; in vitro studies in the authors' laboratories
  time to disappearance in human serum: ≤ 5 min
[13]
  body weight difference versus LN: +35.8%
  body weight difference versus ZK: –12%
[17]
  time to hydrolysis in human serum: ≤ 5 min
[14]
  effect on urinary TXB2 excretion rates: did not affect
  increase in urinary CAR-HNE levels compared to ZK: 1.7 fold
  AGEs: 337.2 ± 28.7 ^* FU/mg creatinine/day
  CAR-HNE level: 0.749 ± 0.37 nmol/day
  8-epi-PGF2α level: 37.6 ± 4.3 ng/day
[15]
  percentage amount of ACR quenched: 63.8 ± 3.5%
  ACR disappeared: ~100%
